High-throughput results from PubChem BioAssay.
hERG protect: hERG (human) protection from proarrhythmic block; Q12809; CHO-hERG, FluxOR thallium flux, dofetilide IC70 present; activation (rescue from dofetilide block), less the hit threshold, % at 10 µM; 0.51% of 310,000 active; AID 1511;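 active = activation above the mean of controls blocked by dofetilide plus 5 SD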;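 note: thallium influx through hERG after potassium depolarization seen as dye fluorescence rise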
KCNK3 inh: human KCNK3 channel inhibition, primary screen | O14649 | 0.84% of 340,000 active | CHO-KCNK3 thallium flux, FluxOR fluorescence; hits give low values | B-score at 10 µM;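 active = B-score under library mean minus 4 SD, starting fluorescence ratio at most library mean plus 5 SD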;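 note: more negative B-score means stronger inhibition of thallium flux through KCNK3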
KCNQ1 block: blocks the human KCNQ1 potassium channel | CHO-K1 KCNQ1, FluxOR thallium flux fluorescence; hits give high values | B-score at 10 µM | 1.3% of 310,000 active | P51787 | AID 2642;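 active = compounds whose thallium flux B-score, printed positive for inhibition, exceeds three library SD while starting fluorescence stays within three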;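 note: channel opened by potassium depolarization with thallium stimulus after 20 min compound exposure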
Target sequence (P51787 whole entry, looked up): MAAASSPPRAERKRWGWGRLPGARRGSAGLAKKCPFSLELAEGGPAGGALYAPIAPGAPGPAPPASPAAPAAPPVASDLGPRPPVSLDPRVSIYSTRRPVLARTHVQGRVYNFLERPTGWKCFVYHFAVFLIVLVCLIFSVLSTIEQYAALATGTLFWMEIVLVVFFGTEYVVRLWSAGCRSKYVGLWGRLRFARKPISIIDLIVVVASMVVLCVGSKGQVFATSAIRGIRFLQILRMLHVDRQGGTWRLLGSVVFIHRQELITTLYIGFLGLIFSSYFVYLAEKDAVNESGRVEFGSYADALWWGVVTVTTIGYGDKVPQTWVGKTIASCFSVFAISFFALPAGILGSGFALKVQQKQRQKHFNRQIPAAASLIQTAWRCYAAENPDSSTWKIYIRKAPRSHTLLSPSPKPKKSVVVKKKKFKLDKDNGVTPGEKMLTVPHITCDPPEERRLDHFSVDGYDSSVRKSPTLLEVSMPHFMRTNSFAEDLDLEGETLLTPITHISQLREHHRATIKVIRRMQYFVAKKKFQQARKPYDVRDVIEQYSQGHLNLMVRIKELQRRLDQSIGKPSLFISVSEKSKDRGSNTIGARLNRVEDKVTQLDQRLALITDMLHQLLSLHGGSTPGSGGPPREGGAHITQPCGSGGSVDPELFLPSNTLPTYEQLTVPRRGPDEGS
KCNK9 inh: blocks the human KCNK9 two-pore domain potassium channel; Q9NPC2; HEK293 KCNK9, FluxOR thallium flux fluorescence; hits give low values; B-score at 10 µM; 1.2% of 310,000 active;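 active = ratio B-score over 3 SD below the library mean, with starting fluorescence within 5 SD of its mean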;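 note: negative B-score means less thallium flux so channel inhibition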
KCNQ1 act: potentiates or activates the human KCNQ1 potassium channel; B-score at 10 µM; AID 2648; 0.35% of 310,000 active; CHO-K1 KCNQ1, thallium flux FluxOR fluorescence; hits give high values; P51787;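 active = fluorescence ratio B-score, a plate-corrected score, at least three library SD, with initial intensity B-score within 5 SD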
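assay system = KCNQ1-transfected CHO-K1 cells | medium = assay buffer with matched DMSO | probe or stimulus = depolarizing K+/Tl+ stimulus, K2SO4 and Tl2SO4 each 12.5 mM in 5x stock | dosing = single dose | incubation = dye 90 min, compound 20 min, room temperature | detection = kinetic FluxOR fluorescence, 10 s baseline plus 110 s post-stimulus | evaluation = ratio B score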
KCNK9 block conf: human KCNK9 inhibitor confirmation. inhibition, % at 10 µM. shares compounds with KCNK9 inh. HEK293 KCNK9 cells, FluxOR thallium flux fluorescence. AID 492992. 43% of 4,900 active;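 active = thallium signal inhibited by more than 5 SD of the compound-free buffer control wells, on both duplicate plates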
Kir21 sel: selectivity of KCNK9 modulators against mouse Kir2.1. 4% of 4,900 active. shares compounds with KCNK9 inh. Kir2.1 cells, FluxOR thallium flux fluorescence. inhibition, % at 10 µM;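 active = thallium signal drop more than 5 SD beyond the mean of the no-compound control wells, seen in both duplicate plates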;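 note: signal is fluorescence rise after thallium addition divided by baseline fluorescence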
HEK293 Tl ctr: second check of KCNK9 modulator effects in non-induced HEK293 cells. shares compounds with KCNK9 inh. FluxOR thallium flux. inhibition, % at 10 µM. 40% of 4,900 active;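 active = thallium signal drop beyond 5 SD of the untreated control mean, on both duplicate plates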
Each line names hits and unclear results; the compound was inactive in the other large screens (follow-up assays come after a bar, where shown). Sampled rows, rich in hits. Any-hit rate of the full collection: about 3.1%.

CCC(C)(C)n1nnnc1C(c1ccc2ncccc2c1)N1CCN(c2nc3ccccc3s2)CC1 (stereo not given)	KCNK9 inh -15 | KCNK9 block conf 47% | Kir21 sel inactive | HEK293 Tl ctr 45%
Cc1ccc(CSCC(=O)N/N=C/c2cccc(OC3CSC3)c2)cc1	none | KCNK9 block conf inactive | Kir21 sel inactive | HEK293 Tl ctr inactive
COc1cc(NS(=O)(=O)c2ccc(NC(=S)NC(=O)c3sc4ccccc4c3Cl)cc2)nc(OC)n1	none | KCNK9 block conf inactive | Kir21 sel inactive | HEK293 Tl ctr inactive
CC(=O)c1c(C)[nH]c(C(=O)CN2C(=O)NC3(CCCCC3)C2=O)c1C	none (no result: hERG protect, KCNQ1 block, KCNK9 inh, KCNQ1 act)
CCC(C)c1ccccc1NC(=O)COc1ccc(-n2cnnn2)cc1 (stereo not given)	none (no result: hERG protect, KCNQ1 block, KCNK9 inh, KCNQ1 act)
COc1cc(/C=C2/SC(=S)N(Cc3ccccc3)C2=O)cc(Cl)c1O	none
O=S(=O)(c1cccc2nsnc12)N1CCN(Cc2ccccc2)CC1	none | KCNK9 block conf inactive | Kir21 sel inactive | HEK293 Tl ctr inactive
Fc1ccccc1N1CCN(CCCc2ccccc2)CC1	none
CCCC1C2C(=O)N(c3cccc(C)c3)C(=O)C2ON1c1ccccc1 (stereo not given)	none
CCOC(=O)c1[nH]c2ccccc2c1NC(=O)NC1CCCCC1	none
O=c1c(Cc2ccc(Cl)cc2Cl)c(O)ccn1Cc1ccncc1	none
COc1ccc(C(=O)CSc2nc(C(C)(C)C)nc3ccccc23)cc1	KCNK9 inh -10 | KCNK9 block conf 46% | Kir21 sel 35% | HEK293 Tl ctr 30%
Cc1cc(C)c(-n2nnnc2SC(C)C)c(C)c1	KCNK9 inh -11 | KCNK9 block conf 54% | Kir21 sel inactive | HEK293 Tl ctr 42%
CCOc1ccc(NS(=O)(=O)c2cccc(C(=O)NCC3(N(C)C)CCCCC3)c2)cc1	none (no result: hERG protect, KCNQ1 block, KCNK9 inh, KCNQ1 act)
CC(C)COc1ccc(CSCCNC(=S)Nc2ccccc2)cc1	KCNQ1 block 9 | KCNK9 block conf inactive | Kir21 sel inactive | HEK293 Tl ctr inactive
O=[N+]([O-])c1ccc(C(=S)N2CCC(Cc3ccccc3)CC2)cc1	KCNK9 inh -13 | KCNK9 block conf inactive | Kir21 sel inactive | HEK293 Tl ctr inactive
CC1=CC2=NC(=O)/C(=C\c3cccn3CCOc3cc(C)ccc3C)C(=N)N2O1	KCNK9 inh -8.8 | KCNK9 block conf 66% | Kir21 sel inactive | HEK293 Tl ctr 29%
N#CCC(=O)N/N=C/c1cc(Br)ccc1OCc1cccc2ccccc12	KCNK9 inh -10 | KCNK9 block conf 47% | Kir21 sel inactive | HEK293 Tl ctr 26%
O=C(N/N=C/c1cccs1)c1cc(-c2cccc3ccccc23)n[nH]1	KCNK9 inh -13 | KCNK9 block conf 54% | Kir21 sel inactive | HEK293 Tl ctr 32%
CC1Cc2ccccc2N1C(=O)CO/N=C/c1ccccc1OC(F)F (stereo not given)	none | KCNK9 block conf inactive | Kir21 sel inactive | HEK293 Tl ctr inactive
COc1ccccc1OCCOCCOc1ccc(C)cc1Br	none | KCNK9 block conf inactive | Kir21 sel inactive | HEK293 Tl ctr inactive
COc1ccccc1C1CCN(Cc2ccc(Cl)cc2Cl)CC1	none
CC(=O)N1N=C(c2ccc(C)cc2)OC1c1ccc(C(C)C)cc1 (stereo not given)	none | KCNK9 block conf inactive | Kir21 sel inactive | HEK293 Tl ctr 30%
COc1cccc(C(=O)N2CCCC(Nc3ccc(C)c(C)c3)C2)c1 (stereo not given)	none | KCNK9 block conf inactive | Kir21 sel inactive | HEK293 Tl ctr inactive
COc1ccc(Cn2c(=O)sc3ccccc32)cc1	none
CC(=O)c1ccc(OCCCCCCCOc2ccc(C(C)=O)cc2)cc1	KCNK9 inh -8.8 | KCNK9 block conf inactive | Kir21 sel inactive | HEK293 Tl ctr inactive
CCCCCCCCCCCn1nnnc1N	none (no result: hERG protect, KCNQ1 block, KCNK9 inh, KCNQ1 act)
Cc1ccc(OCCCCN(C)Cc2ccccc2)c(Br)c1	none | KCNK9 block conf inactive | Kir21 sel 80% | HEK293 Tl ctr inactive
Cc1ccc(C)c(C(=O)COC(=O)c2ccc(Br)o2)c1	KCNK9 inh -8.7 | KCNK9 block conf 36% | Kir21 sel inactive | HEK293 Tl ctr inactive
COc1ccc(-n2c(C)cc(C(=O)NC3CCCCC3)c2C)cc1	none
O=C(c1ccc(CSc2nc3ccncc3[nH]2)cc1)N1CCCCCC1	none
O=C(CC(=O)c1ccccc1[N+](=O)[O-])c1ccccc1	none (no result: KCNK3 inh)
CCCCN1CC[C@H]2C=CC[C@@H](C(=O)Nc3ccc(Cl)cc3Cl)[C@H]2C1=O	none | KCNK9 block conf inactive | Kir21 sel inactive | HEK293 Tl ctr inactive
CCCN(CC(=O)Nc1ccc(C)cc1Br)CC(=O)Nc1ccc(F)c(F)c1F	KCNK9 inh -9.9 | KCNK9 block conf 64% | Kir21 sel inactive | HEK293 Tl ctr 39%
COc1ccc(C)cc1NC(=O)CN(Cc1nnc(-c2ccc(Cl)cc2)o1)C1CCCC1	KCNK9 inh -12 | KCNK9 block conf 36% | Kir21 sel inactive | HEK293 Tl ctr 32%
O=c1c(C/C=C/c2ccccc2)c(O)ccn1Cc1ccc(Cl)cc1Cl	KCNQ1 block 9 | KCNK9 block conf inactive | Kir21 sel inactive | HEK293 Tl ctr inactive
Cc1ccc(CSc2nnc(SCC(=O)N/N=C/C=C/c3ccccc3[N+](=O)[O-])s2)cc1	KCNK9 inh -15 | KCNK9 block conf 64% | Kir21 sel inactive | HEK293 Tl ctr 30%
COc1ccccc1C(=O)NNC(=O)c1ccc(Cl)cc1	none
Cc1ccc(Nc2nc3ccccc3nc2-n2nc(C)cc2C)cc1	KCNK9 inh -9.8 | KCNK9 block conf 57% | Kir21 sel inactive | HEK293 Tl ctr 32%
CC(C)CC1Nc2ncnc(N3CCOCC3)c2N(Cc2ccc(Br)cc2)C1=O (stereo not given)	none
CCOc1ccc2c(c1)-c1c(ssc1=S)C(C)(C)N2C(=O)CSC1=NCCS1	KCNK9 inh -13 | KCNK9 block conf 70% | Kir21 sel inactive | HEK293 Tl ctr 34%
COc1ccc(N2CCN(C(=O)CCS(=O)(=O)c3ccc4c(c3)NC(=O)CO4)CC2)cc1	none
O=C(OCC(=O)N(CCc1ccccc1)Cc1ccccc1)c1cccc(O)c1	none
Cc1nc(CNS(=O)(=O)c2ccccc2F)cs1	none
